ChEMBL document CHEMBL4431342, “Coumarin derivatives as potential inhibitors of acetylcholinesterase: Synthesis, molecular docking and biological studies” (Bioorg Med Chem, 2016)
Calls of active or inactive are those of the source. The calls are words filed in the database; no cut-off is given here.

Key:
Mus musculus [1] = experiment: Antiamnesic activity in Albino LACA mouse assessed as decrease in scopolamine-induced increase in escape latency time administered intraperitoneally 5 mins post scopolamine challenge for 35 mins by Morris water maze test; assay type: functional, organism-based
In short: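 Mice of either sex, 25-35 g, housed in groups of five. […] Water maze: water 30 cm deep at 28 ± 2 °C, 5 days, 90 s maximum per trial, then a 90 s probe trial. Read-out is escape latency; n = 5, mean ± SEM.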

Acetylcholinesterase = target: T1, Acetylcholinesterase (Mus musculus, UniProt P21836); experiment: biochemical; assay type: tissue-based, LACA, Brain
T1 sequence (P21836 whole entry): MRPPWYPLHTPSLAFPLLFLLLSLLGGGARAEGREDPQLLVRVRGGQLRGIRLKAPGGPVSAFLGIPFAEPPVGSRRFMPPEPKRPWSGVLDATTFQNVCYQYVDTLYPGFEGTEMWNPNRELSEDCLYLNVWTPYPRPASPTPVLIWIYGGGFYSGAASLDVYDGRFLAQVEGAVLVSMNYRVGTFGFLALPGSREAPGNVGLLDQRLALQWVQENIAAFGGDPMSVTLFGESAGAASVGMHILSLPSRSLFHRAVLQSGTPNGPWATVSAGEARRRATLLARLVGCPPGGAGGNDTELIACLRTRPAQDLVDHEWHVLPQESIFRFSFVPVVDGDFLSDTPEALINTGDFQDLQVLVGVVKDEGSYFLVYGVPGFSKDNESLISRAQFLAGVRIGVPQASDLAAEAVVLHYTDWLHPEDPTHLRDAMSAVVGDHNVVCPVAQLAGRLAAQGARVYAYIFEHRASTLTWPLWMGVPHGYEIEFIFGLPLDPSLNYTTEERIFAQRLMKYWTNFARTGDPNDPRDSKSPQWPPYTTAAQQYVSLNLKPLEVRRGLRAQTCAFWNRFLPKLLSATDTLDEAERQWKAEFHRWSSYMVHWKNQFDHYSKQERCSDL

Mus musculus [2] = experiment: Antiamnesic activity in Albino LACA mouse assessed as scopolamine-induced increase in escape latency time administered intraperitoneally 5 mins post scopolamine challenge for 35 mins by Morris water maze test (reference value: 49.35 +/- 2.21 secs); assay type: functional
In short: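 LACA albino mice, 25-35 g, either sex, housed five per group. Scopolamine 0.5 mg/kg i.p. or saline given 35 min before training, then vehicle (0.25% CMC suspension) or compound 1 mg/kg i.p. 5 min later. Water maze at 30 cm depth, 28 ± 2 °C, training over 5 days, 90 s maximum per trial, probe trial 90 s. Escape latency recorded, mean of 5 mice.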

| SMILES | Activity (Mus musculus [1]) | IC50 (Acetylcholinesterase) [µM] | Time (Mus musculus [2]) [s] |
| --- | --- | --- | --- |
| COc1ccc(CCNCCCOc2cc(=O)oc3ccccc23)cc1OC | Active | 47.1 | – |
| O=c1cc(OCCCCN2CCN(c3ccccn3)CC2)c2ccccc2o1 | Active | 37.5 | – |
| O=c1cc(OCCCCN2CCN(c3ncccn3)CC2)c2ccccc2o1 | Active | 34.8 | – |
| O=c1cc(OCCCN2CCN(c3ccccc3)CC2)c2ccccc2o1 | Active | 2.42 | 8.05 |
| O=c1cc(OCCCN2CCN(c3ncccn3)CC2)c2ccccc2o1 | Active | 21.6 | 13.98 |
| O=c1cc(OCCCN2CCN(c3ccccc3F)CC2)c2ccccc2o1 | Active | 5.2 | 11.8 |
| O=c1cc(OCCCN2CCN(c3ccccn3)CC2)c2ccccc2o1 | Active | 16.1 | – |
| O=c1cc(OCCCNCCc2ccccc2)c2ccccc2o1 | Active | 66.9 | – |
| O=c1cc(OCCCN2CCC(Cc3ccccc3)CC2)c2ccccc2o1 | Active | 11.4 | – |
| O=C(Oc1cc(=O)oc2ccccc12)N1CCN(c2ccccc2)CC1 | Active | 74.8 | – |
| O=c1cc(OCCCN2CCN(c3ccc(F)cc3)CC2)c2ccccc2o1 | Active | 9.5 | – |
| O=c1cc(OCCCCN2CCN(c3ccccc3)CC2)c2ccccc2o1 | Active | 14.9 | – |
| O=c1cc(OCCCCN2CCN(c3ccccc3F)CC2)c2ccccc2o1 | Active | 29.7 | – |
| O=C(NCCc1ccccc1)Oc1cc(=O)oc2ccccc12 | Active | 83.4 | – |
